test system: SK-HEP1; assay: Growth inhibition of human SKHEP1 cells after 48 hrs by SRB assay; assay type: functional; settings: SK-HEP1, 48 h
Method in brief: (§1)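 Cells grown in RPMI 1640 with 5% heat-inactivated FCS, 2 mM L-glutamine and antibiotics, 37 °C, 5% CO2. Seeded at 3500–30000 cells/well and left 24 h before dosing. DMSO solutions added at 10-fold dilutions from 100 to 0.01 μM for 48 h. Cells TCA-fixed and SRB-stained, absorbance read at 540 nm; GI50 derived against the time-zero plate.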

Which GI50 does the source give for `CCN1CCN(CCCc2ccc(C(c3ccccc3)C34CC5CC(CC(C5)C3)C4)cc2)CC1` (centres undefined) here?
The GI50 was 3.41 µM.

And the TGI?
Its TGI is 6.01 µM.

same assay, conditions: SK-HEP1, 48 h, read-out: LC50 (the source's name)

With `CCN1CCN(CCCc2ccc(C(c3ccccc3)C34CC5CC(CC(C5)C3)C4)cc2)CC1` (centres undefined) as the compound, how does the CC50 read?
Its CC50 is 0.00861 µM.

test system: PC-3; assay: Growth inhibition of human PC3 cells after 48 hrs by SRB assay; assay type: functional; settings: PC-3, 48 h; method in brief: as §1

For `CCN1CCN(CCCc2ccc(C(c3ccccc3)C34CC5CC(CC(C5)C3)C4)cc2)CC1` (centres undefined), which GI50 is on record?
The GI50 was 4.79 µM.

What about the TGI of the same compound?
The TGI was 7.84 µM.

same assay, conditions: PC-3, 48 h, read-out: LC50 (the source's name)

With `CCN1CCN(CCCc2ccc(C(c3ccccc3)C34CC5CC(CC(C5)C3)C4)cc2)CC1` (centres undefined) as the compound, how does the CC50 read?
Its CC50 is 0.0109 µM.

test system: HCT-15; assay: Growth inhibition of human HCT15 cells after 48 hrs by SRB assay; assay type: functional; settings: HCT-15, 48 h; method in brief: as §1

With `CCN1CCN(CCCc2ccc(C(c3ccccc3)C34CC5CC(CC(C5)C3)C4)cc2)CC1` (centres undefined) as the compound, how does the GI50 read?
Its GI50 is 4.09 µM.

And the TGI?
Its TGI is 7.64 µM.

same assay, conditions: HCT-15, 48 h, read-out: LC50 (the source's name)

With `CCN1CCN(CCCc2ccc(C(c3ccccc3)C34CC5CC(CC(C5)C3)C4)cc2)CC1` (centres undefined) as the compound, how does the CC50 read?
The CC50 was 0.0473 µM.

target: not listed separately; assay: Displacement of [3H]batrachotoxin benzoate from Na+ channel after 60 mins by liquid scintillation counting; settings: not given
Method in brief: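 Na+ channel site 2 binding: vesicle preparation (150−500 μg protein) incubated 60 min with 20−25 nM [3H]BTX-B and 50 μg Leiurius quinquestriatus venom. Buffer was 130 mM choline chloride, 50 mM HEPES/Tris pH 7.4, glucose, MgSO4, KCl, BSA. Filtered on GF/C with cold washes; scintillation counting. Nonspecific binding defined with 250 μM veratridine.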

For `c1ccc(CN2CCN(CCCc3ccc(C(c4ccccc4)C45CC6CC(CC(C6)C4)C5)cc3)CC2)cc1` (centres undefined), which IC50 is on record?
The IC50 was 0.0115 µM.

test system: MCF7; assay: Growth inhibition of human MCF7 cells after 48 hrs by SRB assay; assay type: functional; settings: MCF7, 48 h; method in brief: as §1

Which GI50 does the source give for `c1ccc(CN2CCN(CCCc3ccc(C(c4ccccc4)C45CC6CC(CC(C6)C4)C5)cc3)CC2)cc1` (centres undefined) here?
Its GI50 is 6.76 µM.

What about the TGI of the same compound?
Its TGI is 61.7 µM.

With `CCN1CCN(CCCc2ccc(C(c3ccccc3)C34CC5CC(CC(C5)C3)C4)cc2)CC1` (centres undefined) as the compound, how does the GI50 read?
The GI50 was 3.05 µM.

What about the TGI of the same compound?
Its TGI is 5.87 µM.

same assay, conditions: MCF7, 48 h, read-out: LC50 (the source's name)

Which CC50 does the source give for `c1ccc(CN2CCN(CCCc3ccc(C(c4ccccc4)C45CC6CC(CC(C6)C4)C5)cc3)CC2)cc1` (centres undefined) here?
The CC50 was 0.1 µM.

For `CCN1CCN(CCCc2ccc(C(c3ccccc3)C34CC5CC(CC(C5)C3)C4)cc2)CC1` (centres undefined), which CC50 is on record?
The CC50 was 0.00861 µM.

test system: NHDF; assay: (§2) Growth inhibition of human NHDF cells after 48 hrs by SRB assay; assay type: cell-based; settings: nhdf, 48 h; method in brief: as §1

For `c1ccc(CN2CCN(CCCc3ccc(C(c4ccccc4)C45CC6CC(CC(C6)C4)C5)cc3)CC2)cc1` (centres undefined), which LC50 is on record?
Its LC50 is 100 µM.

What about the TGI of the same compound?
Its TGI is 100 µM.

With `CCN1CCN(CCCc2ccc(C(c3ccccc3)C34CC5CC(CC(C5)C3)C4)cc2)CC1` (centres undefined) as the compound, how does the LC50 read?
Its LC50 is 100 µM.

And the TGI?
The TGI was 36.6 µM.

test system: not listed separately; assay: as §2; assay type: cell-based; settings: NHDF cells; method in brief: as §1

For `c1ccc(CN2CCN(CCCc3ccc(C(c4ccccc4)C45CC6CC(CC(C6)C4)C5)cc3)CC2)cc1` (centres undefined), which GI50 at 48 h is on record?
The GI50 at 48 h was 39.5 µM.

For `CCN1CCN(CCCc2ccc(C(c3ccccc3)C34CC5CC(CC(C5)C3)C4)cc2)CC1` (centres undefined), which GI50 at 48 h is on record?
Its GI50 at 48 h is 5.04 µM.

test system: BXPC-3; assay: Growth inhibition of human BxPC3 cells after 48 hrs by SRB assay; assay type: functional; settings: BXPC-3, 48 h; method in brief: as §1

Which GI50 does the source give for `c1ccc(CN2CCN(CCCc3ccc(C(c4ccccc4)C45CC6CC(CC(C6)C4)C5)cc3)CC2)cc1` (centres undefined) here?
The GI50 was 36.8 µM.

What about the LC50 of the same compound?
Its LC50 is 0.1 µM.

What about the TGI of the same compound?
Its TGI is 100 µM.

With `CCN1CCN(CCCc2ccc(C(c3ccccc3)C34CC5CC(CC(C5)C3)C4)cc2)CC1` (centres undefined) as the compound, how does the GI50 read?
The GI50 was 5.3 µM.

What about the LC50 of the same compound?
The LC50 was 0.1 µM.

And the TGI?
The TGI was 10.6 µM.

target: Sigma non-opioid intracellular receptor 1 (Homo sapiens, UniProt Q99720); assay: Displacement of [3H]-(+)-pentazocine from sigma 1 receptor in human Jurkat cell membrane; assay type: cell membranes; settings: not given
Method in brief: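 Jurkat cell membranes incubated with 8 nM [3H](+)-pentazocine and a range of test concentrations for 2 h at 22 °C in Tris-HCl buffer, pH 7.4. Nonspecific binding defined with 10 μM haloperidol. Run in triplicate.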

Sigma non-opioid intracellular receptor 1, sequence (Q99720 whole entry): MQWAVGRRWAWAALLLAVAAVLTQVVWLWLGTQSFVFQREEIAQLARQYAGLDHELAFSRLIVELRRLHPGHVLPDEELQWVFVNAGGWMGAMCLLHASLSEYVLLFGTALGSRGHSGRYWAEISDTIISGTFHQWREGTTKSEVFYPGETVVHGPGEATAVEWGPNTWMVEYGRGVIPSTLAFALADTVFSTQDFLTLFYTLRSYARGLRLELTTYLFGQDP

Which IC50 does the source give for `c1ccc(CN2CCN(CCCc3ccc(C(c4ccccc4)C45CC6CC(CC(C6)C4)C5)cc3)CC2)cc1` (centres undefined) here?
The IC50 was 0.0361 µM.

test system: U-251; assay: Growth inhibition of human U251 cells after 48 hrs by SRB assay; assay type: functional; settings: U-251, 48 h; method in brief: as §1

What does the source list for `c1ccc(CN2CCN(CCCc3ccc(C(c4ccccc4)C45CC6CC(CC(C6)C4)C5)cc3)CC2)cc1` (centres undefined)?
GI50: 36.4 µM; TGI: 79.1 µM

With `CCN1CCN(CCCc2ccc(C(c3ccccc3)C34CC5CC(CC(C5)C3)C4)cc2)CC1` (centres undefined) as the compound, how does the GI50 read?
The GI50 was 4.29 µM.

And the TGI?
The TGI was 6.69 µM.

same assay, conditions: U-251, 48 h, read-out: LC50 (the source's name)

With `c1ccc(CN2CCN(CCCc3ccc(C(c4ccccc4)C45CC6CC(CC(C6)C4)C5)cc3)CC2)cc1` (centres undefined) as the compound, how does the CC50 read?
Its CC50 is 0.1 µM.

For `CCN1CCN(CCCc2ccc(C(c3ccccc3)C34CC5CC(CC(C5)C3)C4)cc2)CC1` (centres undefined), which CC50 is on record?
The CC50 was 0.00909 µM.

target: not listed separately; assay: Displacement of [3H]1,3-di-otolylguanidine from sigma 2 receptor in rat cerebral cortex membranes; assay type: cell membranes, Membrane; settings: not given
Method in brief: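 Rat cerebral cortex membranes incubated with 5 nM [3H]DTG plus 300 nM (+)-pentazocine to mask σ1 sites, together with a range of test concentrations, 2 h at 22 °C in Tris-HCl, pH 7.4. Nonspecific binding defined with 10 μM haloperidol.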

With `c1ccc(CN2CCN(CCCc3ccc(C(c4ccccc4)C45CC6CC(CC(C6)C4)C5)cc3)CC2)cc1` (centres undefined) as the compound, how does the IC50 read?
The IC50 was 0.0283 µM.

test system: not listed separately; assay: Growth inhibition of human MSC cells after 48 hrs by SRB assay; assay type: cell-based; settings: not given; method in brief: as §1

Which TGI does the source give for `CCN1CCN(CCCc2ccc(C(c3ccccc3)C34CC5CC(CC(C5)C3)C4)cc2)CC1` (centres undefined) here?
The TGI was 8.69 µM.

test system: HCT-116; assay: Growth inhibition of human HCT116 cells after 48 hrs by SRB assay; assay type: functional; settings: HCT-116, 48 h; method in brief: as §1

Which GI50 does the source give for `c1ccc(CN2CCN(CCCc3ccc(C(c4ccccc4)C45CC6CC(CC(C6)C4)C5)cc3)CC2)cc1` (centres undefined) here?
The GI50 was 7.72 µM.

What about the TGI of the same compound?
The TGI was 39.7 µM.

Which GI50 does the source give for `CCN1CCN(CCCc2ccc(C(c3ccccc3)C34CC5CC(CC(C5)C3)C4)cc2)CC1` (centres undefined) here?
The GI50 was 3.29 µM.

What about the TGI of the same compound?
The TGI was 5.9 µM.

same assay, conditions: HCT-116, 48 h, read-out: LC50 (the source's name)

For `c1ccc(CN2CCN(CCCc3ccc(C(c4ccccc4)C45CC6CC(CC(C6)C4)C5)cc3)CC2)cc1` (centres undefined), which CC50 is on record?
Its CC50 is 0.0829 µM.

With `CCN1CCN(CCCc2ccc(C(c3ccccc3)C34CC5CC(CC(C5)C3)C4)cc2)CC1` (centres undefined) as the compound, how does the CC50 read?
Its CC50 is 0.00852 µM.

test system: HUVEC; assay: (§3) Growth inhibition of human HUVEC cells after 48 hrs by SRB assay; assay type: cell-based; settings: huvec, 48 h; method in brief: as §1

For `CCN1CCN(CCCc2ccc(C(c3ccccc3)C34CC5CC(CC(C5)C3)C4)cc2)CC1` (centres undefined), which LC50 is on record?
Its LC50 is 9.4 µM.

What about the TGI of the same compound?
Its TGI is 6.73 µM.

test system: not listed separately; assay: as §3; assay type: cell-based; settings: HUVEC cells; method in brief: as §1

For `CCN1CCN(CCCc2ccc(C(c3ccccc3)C34CC5CC(CC(C5)C3)C4)cc2)CC1` (centres undefined), which GI50 at 48 h is on record?
The GI50 at 48 h was 4.07 µM.

test system: DU-145; assay: Growth inhibition of human DU145 cells after 48 hrs by SRB assay; assay type: functional; settings: DU-145, 48 h; method in brief: as §1

Which GI50 does the source give for `CCN1CCN(CCCc2ccc(C(c3ccccc3)C34CC5CC(CC(C5)C3)C4)cc2)CC1` (centres undefined) here?
The GI50 was 5.33 µM.

What about the TGI of the same compound?
Its TGI is 8.5 µM.

same assay, conditions: DU-145, 48 h, read-out: LC50 (the source's name)

Which CC50 does the source give for `CCN1CCN(CCCc2ccc(C(c3ccccc3)C34CC5CC(CC(C5)C3)C4)cc2)CC1` (centres undefined) here?
The CC50 was 0.0117 µM.

— ChEMBL document CHEMBL2202989, “New adamantane phenylalkylamines with σ-receptor binding affinity and anticancer activity, associated with putative antagonism of neuropathic pain” (J Med Chem, 2012)
